Data on five compounds can be found in ChEMBL document CHEMBL4251719, “Drimane Sesquiterpenoids Noncompetitively Inhibit Human α4β2 Nicotinic Acetylcholine Receptors with Higher Potency Compared to Human α3β4 and α7 Subtypes” (J Nat Prod, 2018).

What all share (format): cell-based
The target of assay [1] is T1, Neuronal acetylcholine receptor; alpha4/beta2 (Homo sapiens, UniProt P17787+P43681). Nature of the assay: Agonist activity at human alpha4beta2 nAChR expressed in HEK293 cells assessed as increase in calcium influx at 100 uM measured for 78 secs by Fluo-4-AM dye based FLIPR assay. The gist of the method: (§1)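 Cells seeded 5 × 10^4/well 72 h before, 37 °C, 5% CO2; medium switched to HBSS (pH 7.4)/1% FBS 16–24 h before assay. Loaded 1 h at 37 °C with Fluo-4 plus 2.5 mM probenecid. Compound added alone on FLIPR, fluorescence (ex 488/em 510 nm) recorded 78 s; response normalized to maximal (±)-epibatidine response.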
T1 sequence (P17787 whole entry): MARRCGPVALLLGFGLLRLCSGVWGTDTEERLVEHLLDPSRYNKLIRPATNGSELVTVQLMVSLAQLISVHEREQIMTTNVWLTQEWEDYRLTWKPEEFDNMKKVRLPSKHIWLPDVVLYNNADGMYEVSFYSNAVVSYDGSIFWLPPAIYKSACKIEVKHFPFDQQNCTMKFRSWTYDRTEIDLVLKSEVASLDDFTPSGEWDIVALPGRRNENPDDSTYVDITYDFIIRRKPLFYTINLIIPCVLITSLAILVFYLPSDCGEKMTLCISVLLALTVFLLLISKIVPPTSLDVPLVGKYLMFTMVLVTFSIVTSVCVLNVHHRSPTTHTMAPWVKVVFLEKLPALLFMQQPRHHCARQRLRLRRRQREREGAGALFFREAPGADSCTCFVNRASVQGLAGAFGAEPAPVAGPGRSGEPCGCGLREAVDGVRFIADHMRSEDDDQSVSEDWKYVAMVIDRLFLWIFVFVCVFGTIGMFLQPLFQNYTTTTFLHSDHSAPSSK
T1 sequence (P43681 whole entry): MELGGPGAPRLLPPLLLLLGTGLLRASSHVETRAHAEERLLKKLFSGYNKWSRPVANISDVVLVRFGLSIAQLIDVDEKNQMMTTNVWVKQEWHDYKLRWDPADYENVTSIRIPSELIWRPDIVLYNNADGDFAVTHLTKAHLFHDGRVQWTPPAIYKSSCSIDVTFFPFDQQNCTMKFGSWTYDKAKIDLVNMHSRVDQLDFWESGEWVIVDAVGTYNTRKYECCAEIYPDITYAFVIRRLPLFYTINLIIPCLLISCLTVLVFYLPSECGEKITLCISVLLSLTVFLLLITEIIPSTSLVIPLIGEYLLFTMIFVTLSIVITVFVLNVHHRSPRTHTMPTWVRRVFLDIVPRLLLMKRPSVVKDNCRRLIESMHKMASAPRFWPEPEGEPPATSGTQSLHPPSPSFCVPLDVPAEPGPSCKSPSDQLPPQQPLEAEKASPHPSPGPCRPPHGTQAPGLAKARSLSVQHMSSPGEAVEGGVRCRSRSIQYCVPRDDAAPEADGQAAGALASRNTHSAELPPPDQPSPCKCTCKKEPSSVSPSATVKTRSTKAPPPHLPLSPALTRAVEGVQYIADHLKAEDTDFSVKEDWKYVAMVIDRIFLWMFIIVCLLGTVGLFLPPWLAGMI

Assay [2] deals with T2, Neuronal acetylcholine receptor subunit alpha-7 (Homo sapiens, UniProt P36544). Nature of the assay: Agonist activity at human alpha7 nAChR expressed in rat GH3 cells assessed as increase in calcium influx at 100 uM measured for 78 secs by Fluo-4-AM dye based FLIPR assay. The gist of the method: as §1
T2 sequence (P36544 whole entry): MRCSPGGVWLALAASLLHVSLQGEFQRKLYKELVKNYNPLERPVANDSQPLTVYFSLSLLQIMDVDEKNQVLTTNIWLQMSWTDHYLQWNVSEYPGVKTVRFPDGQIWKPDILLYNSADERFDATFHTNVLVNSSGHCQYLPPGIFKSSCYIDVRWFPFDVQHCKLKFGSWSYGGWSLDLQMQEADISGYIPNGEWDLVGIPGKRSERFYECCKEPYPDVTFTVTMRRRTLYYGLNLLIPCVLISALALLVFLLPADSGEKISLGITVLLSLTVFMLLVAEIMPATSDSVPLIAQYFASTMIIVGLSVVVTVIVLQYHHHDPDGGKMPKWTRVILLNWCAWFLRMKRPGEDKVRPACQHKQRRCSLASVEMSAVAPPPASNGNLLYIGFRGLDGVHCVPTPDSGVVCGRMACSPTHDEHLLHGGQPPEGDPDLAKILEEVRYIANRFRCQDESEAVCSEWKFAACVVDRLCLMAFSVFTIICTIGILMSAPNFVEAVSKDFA
Assay [3] addresses T3, Neuronal acetylcholine receptor; alpha3/beta4 (Homo sapiens, UniProt P30926+P32297). Nature of the assay: Agonist activity at human alpha3beta4 nAChR expressed in HEK293 cells assessed as increase in calcium influx at 100 uM measured for 78 secs by Fluo-4-AM dye based FLIPR assay. The gist of the method: as §1
Assay [4] has as its target T1, Neuronal acetylcholine receptor; alpha4/beta2. Kind of assay: Antagonist activity at human alpha4beta2 nAChR expressed in HEK293 cells assessed as inhibition of (+/-)-epibatidine-induced calcium influx at 1 uM preincubated for 5 mins followed by (+/-)-epibatidine addition measured for 78 secs by Fluo-4-AM dye based FLIPR assay. The gist of the method:
(§2)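 Fluo-4-loaded cells (1 h, 37 °C, 2.5 mM probenecid) washed twice in HBSS/1% FBS, then preincubated 5 min with test ligand at various concentrations. 0.1 μM (±)-epibatidine added on FLIPR after 5-reading baseline; fluorescence (ex 488/em 510 nm) recorded 78 s. Response normalized to maximal epibatidine response; IC50 and nH from nonlinear least-squares curve fits; SD, n = 3.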

For assay [5] the target is unchanged. Kind of assay: Antagonist activity at human alpha4beta2 nAChR expressed in HEK293 cells assessed as inhibition of (+/-)-epibatidine-induced calcium influx preincubated for 5 mins followed by (+/-)-epibatidine addition measured for 78 secs by Fluo-4-AM dye based FLIPR assay. The gist of the method: as §2
The target of assay [6] is T3, Neuronal acetylcholine receptor; alpha3/beta4. Nature of the assay: Antagonist activity at human alpha3beta4 nAChR expressed in HEK293 cells assessed as inhibition of (+/-)-epibatidine-induced calcium influx preincubated for 5 mins followed by (+/-)-epibatidine addition measured for 78 secs by Fluo-4-AM dye based FLIPR assay. In a few lines:
as §2

Assay [7] addresses T2, Neuronal acetylcholine receptor subunit alpha-7. Kind of assay: Antagonist activity at human alpha7 nAChR expressed in HEK293 cells assessed as inhibition of (+/-)-epibatidine-induced calcium influx preincubated for 5 mins followed by (+/-)-epibatidine addition measured for 78 secs by Fluo-4-AM dye based FLIPR assay. Conditions: in the assay text read “GH3” for “HEK293”. In a few lines: as §2

The target in assay [8] is T1, Neuronal acetylcholine receptor; alpha4/beta2. Nature of the assay: Antagonist activity at human alpha4beta2 nAChR expressed in HEK293 cells assessed as inhibition of (+/-)-epibatidine-induced calcium influx up to 100 uM preincubated for 5 mins followed by (+/-)-epibatidine addition measured for 78 secs by Fluo-4-AM dye based FLIPR assay. In a few lines:
as §2

For assay [9] the target is unchanged. Nature of the assay: Antagonist activity at human alpha4beta2 nAChR expressed in HEK293 cells assessed as inhibition of (+/-)-epibatidine-induced calcium influx at 10 to 100 uM preincubated for 5 mins followed by (+/-)-epibatidine addition measured for 78 secs by Fluo-4-AM dye based FLIPR assay relative to control. In a few lines:
as §2

The target is the same in assay [10]. Kind of assay: Non-competitive inhibition of human alpha4beta2 nAChR expressed in HEK293 cells assessed as inhibition of (+/-)-epibatidine-induced calcium influx preincubated for 5 mins followed by (+/-)-epibatidine addition measured for 78 secs by Fluo-4-AM dye based FLIPR assay. The gist of the method: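 (±)-Epibatidine concentration–response curves measured on hα4β2 HEK293 cells without drimane or after 5 min preincubation with 0.3, 1.0 and 3.0 μM; Fluo-4 Ca2+ fluorescence on FLIPR, 78 s recording; n = 3.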

Active and inactive are the calls of the source. No cut-off for these calls is given here.

T3 sequence (P30926 whole entry): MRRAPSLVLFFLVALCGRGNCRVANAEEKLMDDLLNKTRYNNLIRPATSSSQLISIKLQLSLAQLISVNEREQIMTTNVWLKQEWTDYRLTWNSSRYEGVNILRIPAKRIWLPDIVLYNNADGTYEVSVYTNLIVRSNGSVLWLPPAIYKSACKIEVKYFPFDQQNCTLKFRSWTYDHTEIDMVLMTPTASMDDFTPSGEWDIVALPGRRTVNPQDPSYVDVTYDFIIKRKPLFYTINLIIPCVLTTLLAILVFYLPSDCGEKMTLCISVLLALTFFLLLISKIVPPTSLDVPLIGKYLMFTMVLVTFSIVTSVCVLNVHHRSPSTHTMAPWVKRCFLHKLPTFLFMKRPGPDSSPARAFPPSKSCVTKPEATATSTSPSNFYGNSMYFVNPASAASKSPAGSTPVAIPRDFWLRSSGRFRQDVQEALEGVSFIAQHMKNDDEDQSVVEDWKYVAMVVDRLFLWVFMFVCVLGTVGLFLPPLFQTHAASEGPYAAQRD
T3 sequence (P32297 whole entry): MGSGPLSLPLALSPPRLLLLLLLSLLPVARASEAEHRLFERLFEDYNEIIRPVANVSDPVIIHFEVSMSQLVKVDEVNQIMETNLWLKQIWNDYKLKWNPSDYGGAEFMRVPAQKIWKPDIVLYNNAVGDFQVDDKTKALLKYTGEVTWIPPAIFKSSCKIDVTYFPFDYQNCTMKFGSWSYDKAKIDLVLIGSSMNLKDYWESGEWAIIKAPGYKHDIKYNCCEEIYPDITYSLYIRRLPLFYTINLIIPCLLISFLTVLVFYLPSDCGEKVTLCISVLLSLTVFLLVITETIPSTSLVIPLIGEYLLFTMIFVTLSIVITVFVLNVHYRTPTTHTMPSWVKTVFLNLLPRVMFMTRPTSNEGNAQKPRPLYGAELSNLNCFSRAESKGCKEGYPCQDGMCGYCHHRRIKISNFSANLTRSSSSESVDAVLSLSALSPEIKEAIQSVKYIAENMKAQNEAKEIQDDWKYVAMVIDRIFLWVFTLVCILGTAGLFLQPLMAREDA

As for `Clc1ccc(C2C[C@@H]3CCC2N3)cn1` (stereo partly drawn), the outcome in assay [1], in [2] and in assay [3] was inactive. Further, the inhibition entry in assay [4] was “Active”.
In the case of `CC1(C)CCC[C@]2(C)[C@H]3COC(=O)C3=CC[C@@H]12` [CINNAMOLIDE], the result in [1], in [2] and in assay [3] was inactive. Besides, in assay [4], the inhibition entry was “Active”. In addition, the values for the IC50 in [5] (read-out: IC50), in assay [6] and in [7] were 1.57 µM, 2.62 µM and 4.64 µM, respectively.
`CC1(C)CCC[C@]2(C)[C@@H]3C(=CC[C@@H]12)C(=O)O[C@H]3O` [DENDOCARBIN A]: the result in assay [1], in [2] and in [3] was inactive. In assay [8], the inhibition entry was “inactive”. Further, the IC50 entry in [5] (hek293) was “Not Active”; in [6], more than 100 µM; in [7] it was more than 100 µM.
For the compound `CC1(C)CCC[C@]2(C)[C@H]3C(=O)OCC3=CC[C@@H]12` [DRIMENIN], the result in assay [1], in assay [2] and in [3] was inactive. The inhibition in [9] came out at 100%. Moreover, the values for the IC50 in assay [5] (read-out: IC50), in [6] and in assay [7] were 0.97 µM, 1.78 µM and 13.8 µM, respectively. Further, the inhibition result in [10] was “Active”.
For `CC1(C)CCC[C@]2(C)[C@@H](C=O)C(C=O)=CC[C@@H]12` [POLYGODIAL], the result in assay [1], in assay [2] and in assay [3] was inactive. For the same compound, the inhibition entry in assay [4] was “Active”. The IC50 is 62.5 µM in [5] (read-out: IC50), 48.2 µM in assay [6] and more than 100 µM in [7].

In general, inhibition refers to the percentage by which the read-out fell short of the control. Usually IC50 stands for the point on the concentration scale where inhibition reaches its midpoint.
